Results published in ChEMBL document CHEMBL1156371, “New polyoxygenated briarane diterpenoids, briaexcavatolides O-R, from the gorgonian Briareum excavatum” (2001).
In brackets after ≈: the same amount, converted by molar mass. Activity calls are given as the source filed them. No cut-off for these calls is given here.

How the values were obtained:
Type in all cases: functional
P388 = assay: Cytotoxicity against mouse P388 cells by MTT assay
Summary of the method: (§1)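 Colorimetric read-out using a modified MTT [3-(4,5-dimethylthiazol-2-yl)-2,5-diphenyltetrazolium bromide] method, following previously described procedures.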

A549 = assay: Cytotoxicity against human A549 cells by MTT assay; summary of the method: as §1
HT-29 = assay: Cytotoxicity against human HT-29 cells by MTT assay; summary of the method: as §1
[1] = read-out: ED50 (the source's name)

Row | Structure (SMILES) | Activity (P388) | Activity (A549) | Activity (HT-29) | EC50 (P388; [1]) | EC50 (A549; [1]) | EC50 (HT-29; [1])
1 | CCCC(=O)O[C@@H]1/C(C)=C\[C@@H]2OC(=O)[C@@]3(C)O[C@]23[C@@H](OC(C)=O)[C@H]2[C@@H](C)[C@@H](O)C[C@H](OC(C)=O)[C@]2(C)[C@@H](O)[C@H]1OC(C)=O | inactive | inactive | inactive | – | – | –
2 | CCCC(=O)O[C@@H]1/C(C)=C\[C@@H]2OC(=O)[C@@]3(C)O[C@]23[C@@H](OC(C)=O)[C@H]2[C@@H](C)[C@@H](OC(C)=O)C[C@H](OC(C)=O)[C@]2(C)[C@@H](OC(C)=O)[C@H]1O | inactive | inactive | inactive | – | – | –
3 | CCCCCCCC(=O)O[C@H]1C[C@H](OC(C)=O)[C@@]2(C)[C@H]([C@H]1C)[C@H](OC(C)=O)[C@]13O[C@]1(C)C(=O)O[C@H]3/C=C(/C)C[C@H](OC(=O)CCC)[C@@H]2OC(C)=O | inactive | inactive | inactive | – | – | –
4 | CCCC(=O)O[C@@H]1/C(C)=C\[C@@H]2OC(=O)[C@@]3(C)O[C@]23[C@@H](OC(C)=O)[C@H]2[C@@H](C)[C@@H](O)C[C@H](OC(C)=O)[C@]2(C)[C@@H](OC(C)=O)[C@H]1O [BRIAEXCAVATOLIDE P] | – | – | – | 0.9 µg/mL (≈ 1.47 µM) | 4.8 µg/mL (≈ 7.86 µM) | 3.1 µg/mL (≈ 5.08 µM)
